{"source": "paper PMC6754270", "about": "(Cell chemical biology, 2019)", "key": {"[1]": {"tested_on": "human VCP/p97 T688A", "details": "sensor-II variability hot-spot mutation; ref Anderson et al., 2015; cited from earlier work"}, "[2]": {"target": "T1, spastin-WT (Drosophila melanogaster spastin, aa 209–758) (Drosophila melanogaster, UniProt Q8I0P1)", "T1 sequence (Q8I0P1 209-758)": "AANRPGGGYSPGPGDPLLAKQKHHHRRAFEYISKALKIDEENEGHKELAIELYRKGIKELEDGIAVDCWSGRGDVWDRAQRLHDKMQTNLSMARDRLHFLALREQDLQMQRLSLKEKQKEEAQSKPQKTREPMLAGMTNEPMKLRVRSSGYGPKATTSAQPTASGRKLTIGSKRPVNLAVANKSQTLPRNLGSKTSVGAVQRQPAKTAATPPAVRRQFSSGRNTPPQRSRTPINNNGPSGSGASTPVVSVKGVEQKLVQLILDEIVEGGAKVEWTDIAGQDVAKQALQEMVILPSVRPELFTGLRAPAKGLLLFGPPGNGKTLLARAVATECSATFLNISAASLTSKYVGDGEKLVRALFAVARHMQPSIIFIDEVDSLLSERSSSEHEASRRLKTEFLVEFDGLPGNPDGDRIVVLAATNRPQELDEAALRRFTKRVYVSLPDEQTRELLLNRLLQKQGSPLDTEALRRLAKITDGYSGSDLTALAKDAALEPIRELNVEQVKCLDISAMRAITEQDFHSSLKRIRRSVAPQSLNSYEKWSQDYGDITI", "assay": "Steady-state ATPase activity, NADH-coupled assay, spastin-WT", "assay_type": "biochemical"}, "[3]": {"target": "spastin-Q488V (aa 209–758) (Drosophila melanogaster, UniProt Q8I0P1, Q488V)", "sequence (Q8I0P1 209-758 Q488V)": "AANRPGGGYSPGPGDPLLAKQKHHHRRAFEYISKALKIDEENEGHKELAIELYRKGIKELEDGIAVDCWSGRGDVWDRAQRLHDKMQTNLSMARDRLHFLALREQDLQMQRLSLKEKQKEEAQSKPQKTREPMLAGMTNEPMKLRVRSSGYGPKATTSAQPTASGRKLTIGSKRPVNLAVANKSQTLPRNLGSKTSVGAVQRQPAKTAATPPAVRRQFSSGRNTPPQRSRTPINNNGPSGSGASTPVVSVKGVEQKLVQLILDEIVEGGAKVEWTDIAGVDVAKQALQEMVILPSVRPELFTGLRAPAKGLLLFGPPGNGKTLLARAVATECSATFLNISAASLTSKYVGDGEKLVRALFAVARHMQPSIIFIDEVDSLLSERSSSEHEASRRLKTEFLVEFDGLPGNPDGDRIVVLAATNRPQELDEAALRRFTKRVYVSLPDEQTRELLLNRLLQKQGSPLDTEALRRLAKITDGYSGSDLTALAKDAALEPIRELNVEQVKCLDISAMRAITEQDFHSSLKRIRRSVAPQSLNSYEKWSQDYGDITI", "assay": "Steady-state ATPase activity, NADH-coupled assay, spastin-Q488V", "assay_type": "biochemical", "details": "for Change in inhibitor potency, Q488V (N-loop) vs wild-type: ATPase assay, compound 4: reduction in potency"}, "[4]": {"target": "spastin-N527C (aa 209–758) (Drosophila melanogaster, UniProt Q8I0P1, N527C)", "sequence (Q8I0P1 209-758 N527C)": "as the sequence (Q8I0P1 209-758 Q488V) above, with V280Q, N319C counted along it", "assay": "Steady-state ATPase activity, NADH-coupled assay, spastin-N527C", "assay_type": "biochemical", "details": "for Change in inhibitor potency, N527C (P-loop) vs wild-type: ATPase assay, compound 4: reduction in potency"}, "[5]": {"target": "spastin-T692A (aa 209–758) (Drosophila melanogaster, UniProt Q8I0P1, T692A)", "sequence (Q8I0P1 209-758 T692A)": "as the sequence (Q8I0P1 209-758 Q488V) above, with V280Q, T484A counted along it", "assay": "Steady-state ATPase activity, NADH-coupled assay, spastin-T692A", "assay_type": "biochemical", "details": "for Change in inhibitor potency, T692A (sensor-II) vs wild-type: ATPase assay, compound 1: increase in potency"}, "[6]": {"target": "T2, spastin-AAA-WT (aa 445–758) (Drosophila melanogaster, UniProt Q8I0P1)", "T2 sequence (Q8I0P1 445-758)": "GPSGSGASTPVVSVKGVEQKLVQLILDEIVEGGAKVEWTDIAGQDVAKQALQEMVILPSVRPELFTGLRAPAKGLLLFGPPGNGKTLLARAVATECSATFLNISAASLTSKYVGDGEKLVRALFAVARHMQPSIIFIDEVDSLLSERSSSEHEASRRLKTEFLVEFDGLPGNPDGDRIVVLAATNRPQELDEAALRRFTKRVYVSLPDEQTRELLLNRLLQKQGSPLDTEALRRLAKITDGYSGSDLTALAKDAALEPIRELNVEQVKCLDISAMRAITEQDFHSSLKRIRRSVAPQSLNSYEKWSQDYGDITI", "assay": "Differential scanning fluorimetry, spastin-AAA-WT", "assay_type": "binding", "details": "100 µM compound, vs DMSO, n=2", "in_short": "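Drosophila spastin AAA domain (aa 445–758), expressed as a GST fusion in E. coli Rosetta, protease-cleaved and purified by anion exchange and gel filtration. Tm taken as minimum of first-derivative melt curve; n=2, range shown.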"}, "[7]": {"target": "spastin-AAA-N527C (aa 445–758) (Drosophila melanogaster, UniProt Q8I0P1, N527C)", "sequence (Q8I0P1 445-758 N527C)": "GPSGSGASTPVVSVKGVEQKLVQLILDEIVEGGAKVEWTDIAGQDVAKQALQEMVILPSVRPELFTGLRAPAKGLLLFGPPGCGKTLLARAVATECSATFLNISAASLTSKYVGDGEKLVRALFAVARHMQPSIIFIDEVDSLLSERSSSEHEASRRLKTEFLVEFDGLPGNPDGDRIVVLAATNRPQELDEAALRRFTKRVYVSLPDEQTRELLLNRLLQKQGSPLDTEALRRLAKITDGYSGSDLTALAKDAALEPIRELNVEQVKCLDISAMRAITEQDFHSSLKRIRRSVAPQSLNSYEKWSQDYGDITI", "assay": "Differential scanning fluorimetry, spastin-AAA-N527C", "assay_type": "binding", "details": "100 µM compound, vs DMSO, n=2"}, "[8]": {"target": "spastin-AAA-Q488V (aa 445–758) (Drosophila melanogaster, UniProt Q8I0P1, Q488V)", "sequence (Q8I0P1 445-758 Q488V)": "as the sequence (Q8I0P1 445-758 N527C) above, with Q44V, C83N counted along it", "assay": "Differential scanning fluorimetry, spastin-AAA-Q488V", "assay_type": "binding", "details": "100 µM compound, vs DMSO, n=2"}, "[9]": {"target": "spastin-AAA-T692A (aa 445–758) (Drosophila melanogaster, UniProt Q8I0P1, T692A)", "sequence (Q8I0P1 445-758 T692A)": "as the sequence (Q8I0P1 445-758 N527C) above, with C83N, T248A counted along it", "assay": "Differential scanning fluorimetry, spastin-AAA-T692A", "assay_type": "binding", "details": "100 µM compound, vs DMSO, n=2"}, "[10]": {"target": "T1, spastin-WT (Drosophila melanogaster spastin, aa 209–758)", "details": "ref Cupido et al., 2019; cited from earlier work"}, "[11]": {"target": "T3, katanin (Xl-katanin) (Xenopus laevis, UniProt Q9PUL2)", "T3 sequence (Q9PUL2 whole entry)": "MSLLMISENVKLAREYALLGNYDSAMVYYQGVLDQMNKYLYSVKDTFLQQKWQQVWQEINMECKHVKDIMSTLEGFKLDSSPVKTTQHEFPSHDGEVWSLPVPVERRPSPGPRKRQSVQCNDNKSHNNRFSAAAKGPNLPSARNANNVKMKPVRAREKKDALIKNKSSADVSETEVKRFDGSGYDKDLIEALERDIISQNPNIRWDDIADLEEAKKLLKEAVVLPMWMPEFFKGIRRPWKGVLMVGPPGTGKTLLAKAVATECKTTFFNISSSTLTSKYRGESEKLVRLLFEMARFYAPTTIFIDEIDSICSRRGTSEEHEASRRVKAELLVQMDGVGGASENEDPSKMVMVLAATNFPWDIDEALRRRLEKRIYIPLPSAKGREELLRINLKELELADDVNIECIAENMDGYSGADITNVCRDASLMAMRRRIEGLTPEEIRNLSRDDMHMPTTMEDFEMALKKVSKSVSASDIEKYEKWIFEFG", "details": "ref Cupido et al., 2019; cited from earlier work"}, "[12]": {"target": "T4, fidgetin-like 1 (Hs-FIGL1) (Homo sapiens, UniProt Q6PIW4)", "T4 sequence (Q6PIW4 1-674)": "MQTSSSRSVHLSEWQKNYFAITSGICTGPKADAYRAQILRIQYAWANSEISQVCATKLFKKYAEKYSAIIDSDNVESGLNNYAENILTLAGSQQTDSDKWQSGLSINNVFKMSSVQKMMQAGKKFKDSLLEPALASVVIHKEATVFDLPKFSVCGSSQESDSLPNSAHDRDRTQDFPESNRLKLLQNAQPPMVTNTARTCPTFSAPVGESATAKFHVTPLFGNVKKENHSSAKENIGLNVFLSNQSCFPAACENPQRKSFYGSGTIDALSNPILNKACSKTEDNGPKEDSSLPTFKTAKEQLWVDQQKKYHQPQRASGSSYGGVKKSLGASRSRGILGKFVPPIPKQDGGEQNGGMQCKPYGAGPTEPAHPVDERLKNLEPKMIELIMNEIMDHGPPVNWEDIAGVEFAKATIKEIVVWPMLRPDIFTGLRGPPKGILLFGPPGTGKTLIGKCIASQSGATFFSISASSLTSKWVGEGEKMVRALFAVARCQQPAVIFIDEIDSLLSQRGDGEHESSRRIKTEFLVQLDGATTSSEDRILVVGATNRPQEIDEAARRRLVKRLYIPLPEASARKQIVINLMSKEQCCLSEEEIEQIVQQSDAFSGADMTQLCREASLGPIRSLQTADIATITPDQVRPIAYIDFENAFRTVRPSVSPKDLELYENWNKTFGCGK", "details": "ref Cupido et al., 2019; cited from earlier work"}, "[13]": {"target": "T3, katanin (Xl-katanin)", "assay": "Steady-state ATPase activity of katanin", "assay_type": "biochemical, X. laevis", "details": "2 µM compound, 0.5 mM MgATP, n=2"}, "[14]": {"target": "T4, fidgetin-like 1 (Hs-FIGL1)", "assay": "Steady-state ATPase activity of fidgetin-like 1", "assay_type": "biochemical, H. sapiens", "details": "2 µM compound, 0.5 mM MgATP, n=2"}, "[15]": {"target": "T5, VPS4B (Hs-VPS4B) (Homo sapiens, UniProt O75351)", "T5 sequence (O75351 1-444)": "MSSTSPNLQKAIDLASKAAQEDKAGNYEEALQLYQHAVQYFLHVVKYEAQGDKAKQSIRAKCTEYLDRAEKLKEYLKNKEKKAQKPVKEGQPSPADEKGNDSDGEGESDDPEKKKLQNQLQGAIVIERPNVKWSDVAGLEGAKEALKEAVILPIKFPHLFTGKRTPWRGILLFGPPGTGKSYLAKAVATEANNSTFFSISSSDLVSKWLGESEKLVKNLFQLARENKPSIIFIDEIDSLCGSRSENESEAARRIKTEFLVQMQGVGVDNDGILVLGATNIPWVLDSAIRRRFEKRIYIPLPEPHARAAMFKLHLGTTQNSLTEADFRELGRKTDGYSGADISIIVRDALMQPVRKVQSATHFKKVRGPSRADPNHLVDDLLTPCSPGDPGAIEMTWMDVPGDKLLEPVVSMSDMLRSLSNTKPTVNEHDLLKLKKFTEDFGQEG", "assay": "Steady-state ATPase activity of VPS4B", "assay_type": "biochemical, H. sapiens", "details": "2 µM compound, 0.5 mM MgATP, n=2"}}, "note": "“And” between values parts separate entries of the source, which are not always exact repeats. Equal entries are not always repeated. Where two headings read alike, the source gives them in different places."}
{"compound": "Cc1cc2c(C(N)=O)cccc2n1-c1nc2c(c(NCc3ccccc3)n1)COCC2", "note": "[CB-5083]", "values": [{"measurement": "Change in compound potency, T688A vs wild-type VCP/p97", "setting": "[1]", "result": "> 60", "unit": "fold"}]}
{"compound": "Nc1nc(Nc2ccc(S(N)(=O)=O)cc2)nn1C(=O)c1c(F)cccc1F", "note": "[compound 1, 4-((5-amino-1-(2,6-difluorobenzoyl)-1H-1,2,4-triazol-3-yl)amino)benzenesulfonamide]", "values": [{"measurement": "IC50", "setting": "[2]; IC50, inhibition of steady-state ATPase activity of spastin-WT, 0.5 mM MgATP, average ± s.d., n=3", "result": "5.7 µM and 5.8 µM"}, {"measurement": "Mechanism of inhibition", "setting": "[2]; range of ATP concentrations, apparent K1/2 for ATP increased, kcat not altered", "result": "ATP competitive mechanism of inhibition"}, {"measurement": "IC50", "setting": "[3]", "result": "8.9 ± 0.5", "unit": "µM"}, {"measurement": "Change in inhibitor potency, Q488V (N-loop) vs wild-type", "setting": "[3]", "result": "less than 2 fold"}, {"measurement": "IC50", "setting": "[4]", "result": "6 ± 1", "unit": "µM"}, {"measurement": "Change in inhibitor potency, N527C (P-loop) vs wild-type", "setting": "[4]", "result": "less than 2 fold"}, {"measurement": "IC50", "setting": "[5]", "result": "0.9 ± 0.1", "unit": "µM"}, {"measurement": "Change in inhibitor potency, T692A (sensor-II) vs wild-type", "setting": "[5]", "result": "~ 7 fold"}, {"measurement": "Observed ∆Tm, spastin-AAA-WT", "setting": "[6]", "result": "~ 4.5 °C"}, {"measurement": "Observed ∆Tm, spastin-AAA-N527C", "setting": "[7]", "result": "~ 4.3 °C"}, {"measurement": "Observed ∆Tm, spastin-AAA-Q488V", "setting": "[8]", "result": "~ 4.5 °C"}, {"measurement": "Observed ∆Tm, spastin-AAA-T692A", "setting": "[9]", "result": "~ 6.2 °C"}, {"measurement": "Effect on ATPase activity of spastin", "setting": "[10]", "result": "blocks the ATPase activity"}, {"measurement": "Effect on ATPase activity of katanin", "setting": "[11]", "result": "blocks the ATPase activity"}, {"measurement": "Effect on ATPase activity of fidgetin-like 1", "setting": "[12]", "result": "blocks the ATPase activity"}]}
{"compound": "CNC(=O)c1cccc(Nc2nc(N)n(C(=O)c3c(F)cccc3OC)n2)c1", "note": "[compound 4, 3-((5-amino-1-(2-fluoro-6-methoxybenzoyl)-1H-1,2,4-triazol-3-yl)amino)-N-methylbenzamide]", "values": [{"measurement": "IC50", "setting": "[2]", "result": "0.23 ± 0.02", "unit": "µM"}, {"measurement": "Inhibition of steady-state ATPase activity of spastin", "setting": "[2]; 2 µM compound, 0.5 mM MgATP, n=2", "result": "potently inhibits"}, {"measurement": "IC50", "setting": "[3]", "result": "2.6 ± 0.15", "unit": "µM"}, {"measurement": "Change in inhibitor potency, Q488V (N-loop) vs wild-type", "setting": "[3]", "result": "~ 11 fold"}, {"measurement": "IC50", "setting": "[4]", "result": "1.11 ± 0.21", "unit": "µM"}, {"measurement": "Change in inhibitor potency, N527C (P-loop) vs wild-type", "setting": "[4]", "result": "~ 4 fold"}, {"measurement": "IC50", "setting": "[5]", "result": "0.22 ± 0.04", "unit": "µM"}, {"measurement": "Change in inhibitor potency, T692A (sensor-II) vs wild-type", "setting": "[5]", "result": "did not change the potency"}, {"measurement": "Observed ∆Tm, spastin-AAA-WT", "setting": "[6]", "result": "~ 6.7 °C"}, {"measurement": "Observed ∆Tm, spastin-AAA-N527C", "setting": "[7]", "result": "~ 4.5 °C"}, {"measurement": "Observed ∆Tm, spastin-AAA-Q488V", "setting": "[8]", "result": "~ 5.0 °C"}, {"measurement": "Observed ∆Tm, spastin-AAA-T692A", "setting": "[9]", "result": "~ 7.2 °C"}, {"measurement": "Inhibition of steady-state ATPase activity of katanin", "setting": "[13]", "result": "does not substantially inhibit"}, {"measurement": "Inhibition of steady-state ATPase activity of fidgetin-like 1", "setting": "[14]", "result": "does not substantially inhibit"}, {"measurement": "Inhibition of steady-state ATPase activity of VPS4B", "setting": "[15]", "result": "does not substantially inhibit"}]}
